Results gathered from unrelated publications.
Lines come from different studies, so protocols differ.

`CCC(=O)Nc1cc(Nc2cc(NC3CC3)n3ncc(C#N)c3n2)ccc1N1CCC[C@@H](NC)C1` has a kinetic solubility of 65 µg/mL (shake flask; PBS; 24 h, pH 7.4, 22 °C).
For `Cc1cc(Nc2ccc(C(F)(F)F)cc2)c2ccccc2n1`, the kinetic solubility was greater than 330 µM (simulated gastric fluid; pH 2, acidic).
The kinetic solubility of `Fc1ccc(Nc2c(-c3ccccn3)nc3ccc(C4CC4)cn23)cc1` is reported as 3 µM (aqueous buffer; 24 h).
The kinetic solubility of `COC(=O)CN(CC(=O)N[C@@H](Cc1c[nH]cn1)C(=O)OC)Cc1ccccc1` is reported as 191 µM (PBS; 24 h, pH 7.4).
`O=C(/C=C/c1cccnc1)NCCCCC1CCN(C(=O)c2ccccc2)CC1` has a kinetic solubility of 225 µM (PBS; 90 min, pH 7.4).
The kinetic solubility of `CCc1cnc2c(c1)[C@@H](N1CCOc3c(cc(Cn4ccnc4)cc3-c3cn(C)nc3C(F)(F)F)C1=O)CCC2` is reported as 74 µM (PBS; 1 h, pH 7.4).
With `CCCCOC(=O)NS(=O)(=O)c1sc(CC(C)C)cc1-c1ccc2c(c1)CN(C(C)=O)CC2` the kinetic solubility was 31 µM (aqueous buffer; pH 7.4, 37 °C).
`CN[C@H]1CCCN(c2ccc(Nc3cc(NC4CC4)n4ncc(C#N)c4n3)cc2NC(C)=O)C1` gave a kinetic solubility of 54 µg/mL (shake flask; PBS; 24 h, pH 7.4, 22 °C).
With `Cc1noc([C@H](Cc2c[nH]cn2)NC(=O)CN(CCCc2ccccc2)CC(=O)O)n1` the kinetic solubility was 198 µM (PBS; 24 h, pH 7.4).
`CC(=O)Nc1cc(Nc2cc(NC3CC3)n3ncc(C#N)c3n2)ccc1N[C@@H]1CCCOC1` gave a kinetic solubility of 2.4 µg/mL (shake flask; PBS; 24 h, pH 7.4, 22 °C).
`CCOC(=O)NS(=O)(=O)c1sc(CC(C)C)cc1-c1ccc2c(c1)CN(C(C)=O)C2` gave a kinetic solubility of 35 µM (aqueous buffer; pH 7.4, 37 °C).
With `O=C(O)CN(CCCc1ccccc1)CC(=O)N[C@H](CO)Cc1c[nH]cn1` the kinetic solubility was 180 µM (PBS; 24 h, pH 7.4).
The kinetic solubility of `Cc1cc(Nc2ccc(S(F)(F)(F)(F)F)cc2)n2ccnc2n1` is reported as 8.9 µM (PBS; pH 6.5).
The kinetic solubility of `CCCCOC(=O)NS(=O)(=O)c1sc(CC(C)C)cc1-c1ccc2c(c1)CN(C(C)=O)C2` is reported as 30 µM (aqueous buffer; pH 7.4, 37 °C).
With `COC(=O)CN(CCCc1ccccc1)CC(=O)N[C@@H](Cc1c[nH]cn1)c1nc(C)no1` the kinetic solubility was 172 µM (PBS; 24 h, pH 7.4).
`CN[C@H]1CCN(c2ccc(Nc3cc(NC4CC4)n4ncc(C#N)c4n3)cc2NC(C)=O)C1` gave a kinetic solubility of 49 µg/mL (shake flask; PBS; 24 h, pH 7.4, 22 °C).
`C=CC(=O)Nc1cc(Nc2nccc(Nc3cc(Cl)c(F)cc3C(C)(C)O)n2)c(OC)cc1N1CC[C@@H](N(C)C)C1` gave a kinetic solubility of 616 µM (aqueous buffer; pH 7.4).
The kinetic solubility of `CC(=O)Nc1cc(Nc2cc(NC3CC3)n3ncc(C#N)c3n2)ccc1N(C)[C@@H]1CCOC1` is reported as 25 µg/mL (shake flask; PBS; 24 h, pH 7.4, 22 °C).
`CNC(=O)[C@H](Cc1c[nH]cn1)NC(=O)CN(CC(=O)O)Cc1ccccc1` gave a kinetic solubility of 151 µM (PBS; 24 h, pH 7.4).
The kinetic solubility of `CC(=O)Nc1cc(Nc2cc(NC3CC3)n3ncc(C#N)c3n2)ccc1N1CCC[C@H](O)C1` is reported as 37 µg/mL (shake flask; PBS; 24 h, pH 7.4, 22 °C).
The kinetic solubility of `CCCCOC(=O)NS(=O)(=O)c1sc(CC(C)C)cc1-c1ccc2c(c1)CCN(C(C)=O)C2` is reported as 45 µM (aqueous buffer; pH 7.4, 37 °C).
